ChEMBL document CHEMBL1138075 (Bioorg Med Chem Lett, 2006)
Values belong to the molecule of their own block, whether it stands above or below them. Active and inactive are the calls of the source. The rule behind the calls is not given here. Square brackets hold non-standard residues; d marks the D form. Peptide text beside a SMILES is read from it. Thz = O=C(O)[C@@H]1CSCN1

Legend:
[1] = biological target: T1, Glutamate NMDA receptor (Rattus norvegicus) (UniProt P35439+Q00959+Q00960+Q00961+Q62645+Q8VHN2+Q9R1M7); assay: Binding affinity to GluR in rat brain synaptic membranes at 100 uM
[2] = biological target: T1, Glutamate NMDA receptor (Rattus norvegicus); assay: Protection of rat hippocampal neurons from NMDA excitotoxicity; type: functional, tissue-based; details: Hippocampus
Outline: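 Neuronal death was induced in cultured rat hippocampal neurons by exposure to NMDA (100 µM), and neuronal survival was scored with test agent present.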

Hippocampal neurone = assay: Protection of rat hippocampal neurons from oxygen-glucose deprivation; type: functional, tissue-based; details: Hippocampus
Outline: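 Cultured rat hippocampal neurons were subjected to oxygen-glucose deprivation injury, and neuronal survival was assessed with test agent present.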

[3] = biological target: T1, Glutamate NMDA receptor (Rattus norvegicus); assay: (§1) Displacement of L[3H]glutamate from GluR in rat brain synaptic membrane; type: cell membranes
Outline: (§2)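 Competitive radioligand binding to glutamate receptors: displacement of L-[³H]glutamate from rat brain synaptic membranes, with test concentrations up to 100 μM.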

Glutamate NMDA receptor = assay: as §1; type: cell membranes
Outline: as §2

[4] = biological target: T1, Glutamate NMDA receptor (Rattus norvegicus); assay: Displacement of L[3H]glutamate from GluR in rat brain synaptic membrane up to 100 uM; type: cell membranes
Outline: as §2

SMILES: NCC(=O)N1CCC[C@H]1C(=O)N[C@H](CCC(=O)O)C(=O)O
- Activity [1]: inactive
- Activity [2]: Active
- Activity (Hippocampal neurone): Active

SMILES: CC1(C)CC[C@H](C(=O)N[C@@H](CCC(=O)O)C(=O)O)N1C(=O)CN
- Ki (Glutamate NMDA receptor): 0.33 µM

SMILES: CC1(C)CC[C@@H](C(=O)N[C@@H](CCC(=O)O)C(=O)O)N1C(=O)CN
- Ki (Glutamate NMDA receptor): 3.79 µM

SMILES: CC1(C)SC[C@@H](C(=O)N[C@@H](CCC(=O)O)C(=O)O)N1C(=O)CN
- Activity [3]: inactive

SMILES: NCC(=O)N1CCC[C@]12CCN([C@@H](CCC(=O)O)C(=O)O)C2=O
- Activity [4]: inactive

Second part, led by results:

- Activity [3]: inactive
SMILES: NCC(=O)N1CSC[C@H]1C(=O)N[C@@H](CCC(=O)O)C(=O)O (H-Gly-[Thz]-Glu-OH)

- Ki (Glutamate NMDA receptor): 31.2 µM
SMILES: C[C@@]1(C(=O)N[C@@H](CCC(=O)O)C(=O)O)CCCN1C(=O)CN (stereo in doubt; 1) [TROFINETIDE]

- Activity [4]: inactive
SMILES: CCC[C@@]1(C(=O)N[C@@H](CCC(=O)O)C(=O)O)CCCN1C(=O)CN

- Activity [1]: inactive
SMILES: NCC(=O)N1CCC[C@@H]1C(=O)N[C@@H](CCC(=O)O)C(=O)O
- Activity [2]: Active
- Activity (Hippocampal neurone): Active
